FGF22 binding = shifts melting point of recombinant human FGF22. Q9HCT0. recombinant FGF22 thermal shift, SYPRO orange fluorescence; percent of sucrose octasulfate shift, DMSO zero. activity (Tm shift, normalised), % at 9.99 µM. 1.5% of 340,000 active. AID 651658;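 active means mean Tm shift, scaled 0 neutral to 100 positive control, at about 1.3% or above, every replicate too, limit read from the data; inconclusive means no clear call, values can overlap the other calls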
Target sequence (Q9HCT0 whole entry, looked up): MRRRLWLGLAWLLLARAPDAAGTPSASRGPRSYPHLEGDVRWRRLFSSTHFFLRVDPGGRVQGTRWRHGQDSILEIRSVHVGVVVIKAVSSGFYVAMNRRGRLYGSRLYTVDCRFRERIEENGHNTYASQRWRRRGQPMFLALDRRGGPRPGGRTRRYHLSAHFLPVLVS
Xi reactivation = X-chromosome reactivation activator; AID 743238; activation, % at 7.58 µM; XiGFP mouse fibroblasts, % GFP-positive cells imaging, 3 d; cells co-treated with 5-aza-dC sensitizer; scaled so ellipticine positive control = 100%; 0.055% of 360,000 active;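 active means mean normalized replicate activation at least 10% and every replicate at or above 10%; inconclusive means only one of the two criteria met; inactive means mean below 10% and not all replicates reach 10%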;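 further: 0% = median of on-plate neutral control wells and 100% = ellipticine 6 µM median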
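Schedule: 3 d treatment, 15 min room-temperature fixation; system: 68-5-11 XiGFP fibroblast line; buffer or medium: DMEM plus 5-aza-dC sensitizer; control set: ellipticine 6 µM positive control; compound: one concentration, pinned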
SIRT5 block = sirtuin-5 (human) deacylase inhibition; 1.1% of 330,000 active; Q9NXA8; Purified SirT5, succinyl-peptide AMC, trypsin-coupled fluorescence; AID 652115; inhibition, % at 15 µM; in the data active means inhibition above about 15%; inconclusive means no clear call, values can overlap the other calls
Target sequence (Q9NXA8 whole entry, looked up): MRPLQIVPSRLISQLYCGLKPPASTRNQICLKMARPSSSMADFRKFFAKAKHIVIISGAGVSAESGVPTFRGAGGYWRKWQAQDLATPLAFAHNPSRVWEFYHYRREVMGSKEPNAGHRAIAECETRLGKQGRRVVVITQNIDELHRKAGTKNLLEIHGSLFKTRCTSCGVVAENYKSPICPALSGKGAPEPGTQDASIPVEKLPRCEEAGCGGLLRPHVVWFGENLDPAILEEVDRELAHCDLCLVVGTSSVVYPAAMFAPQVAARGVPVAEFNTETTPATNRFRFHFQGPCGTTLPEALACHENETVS
ARNT-TACC3 inh = disrupts binding between human ARNT and TACC3 | Q9Y6A5 | AlphaScreen His-ARNT PAS-B/GST-TACC3 binding, luminescence; TACC3 fragment carries E629A point mutation | inhibition, % at 9.99 µM | 0.66% of 390,000 active;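 active means mean inhibition of replicates at least 50% and at least half of replicates each reaching 50%; inconclusive means half or more replicates reach 50% but mean below 50%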;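 further: 0% = complete ARNT plus TACC3 wells and 100% = ARNT alone without TACC3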
FN deposit inh = fibronectin deposition inhibition; AH1F fibroblasts, Alexa488-fibronectin deposition fluorescence, overnight; inhibition, % at 12.6 µM; 0.086% of 350,000 active;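 active means mean inhibition across replicates of 30% or more, regardless of how many single replicates reach that level; inconclusive means mean under 30% yet at least half of replicates reach 30%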;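 further: positive control wells lacked labelled fibronectin entirely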
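Assay system: AH1F fibroblasts / Quantity: 10000 cells per well / Medium: DMEM plus 2% serum, read in PBS / Reagent: labelled fibronectin 24 nM / Dosing: single dose, pinned / Times: 1 h cell attachment, overnight exposure to compound and label / Signal: fluorescence, ex 485 nm, em 525 nm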
DENV2 CPE = DENV2-induced cell death inhibition; CPE inhibition, % at 9.99 µM; 1.7% of 350,000 active; DENV2-infected cells, cytopathic effect rescue, plate reader; in the data active means CPE inhibition above about 20%, passing the limit was not always enough; inconclusive means no clear call, values can overlap the other calls; tested in BHK-21 cells;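 further: 0% = median of neutral control wells and 100% = median of positive control wells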
* = called active by the depositor; u = inconclusive; x = no result given; ! = not confirmed by another sample. This is a sample that favours compounds with a hit; in the whole collection about 3.8% have one here.

SMILES	FGF22 binding	Xi reactivation	SIRT5 block	ARNT-TACC3 inh	FN deposit inh	DENV2 CPE
Nc1cc2c(cc1Cl)-c1ccccc1C2=NO	0	0	24*	2	8	0
O=C(c1ccccc1)c1c2c(cc3sc4ccccc4[n+]13)-c1cccc3cccc-2c13	x	73*	x	23	-1	x
CCCc1c(C(=O)N/N=C/C(C)=C/c2ccccc2)nnn1-c1nonc1N	0	0	0	5	3	-3
O=C(C[C@@H]1C=C[C@@H](NC(=O)C2CC2)[C@H](CO)O1)NCc1ccccc1Cl	0	1	2	-12	2	9
COC(=O)[C@@]1(Cc2ccccc2CN=[N+]=[N-])COC(c2ccc(OCCCO)cc2)=N1	-3	x	-1	7	x	27*
O=C(Cc1c(F)cccc1Cl)NCc1cccnc1	0	0	-1	8	7	5
C[C@H](O)C#Cc1ccc2c(c1)O[C@@H](CN(C)Cc1ccccc1)[C@H](C)CN([C@@H](C)CO)S2(=O)=O	0	-1	4	2	14	-8
COc1ccc2c3c(n(C)c2c1)[C@@H](CO)NCC31CCN(S(=O)(=O)c2cccc(C)c2)CC1	0	0	-1	x	11	39*
S=C(Nc1ccc2nsnc2c1)N1CCCCC1	0	0	x	29*	-5	0
O=C(O)CCNC(=O)c1ccc(NC(=O)C(c2ccccc2)c2ccccc2)cc1	0	0	57*	-5	-3	-6
O=S(=O)(c1ccc(F)cc1)N1C[C@@H]2[C@H](c3ccccc31)[C@H](CO)N2Cc1ccc2c(c1)OCO2	1	0	3	-3	x	0
CC1=Nc2cc(C(=O)NCCCOC(C)C)ccc2Sc2ccc(C)cc21	0	0	-5	-5	-17	6
CCNC(=O)N1C[C@H]2CON(C)[C@H]2C[C@H]1c1ccc(N2CCCCC2)cc1	0	0	-2	x	1	18
COCC#Cc1ccc2c(c1)O[C@@H](CN(C)Cc1ccccc1)[C@H](C)CN([C@H](C)CO)S2(=O)=O	0	-1	2	27	x	23*
CC(C)NC(=O)N1CC2(C1)[C@@H](c1ccccc1)[C@@H](CO)N2C(=O)C1CCCCC1	x	0	-3	x	x	u
Cc1sc(NC(=O)CSc2n[nH]c(N)n2)c(C#N)c1C	0	0	16*	6	x	1
C[C@@H]1CCCCO[C@H](CN(C)S(=O)(=O)c2cccs2)[C@@H](C)CN([C@@H](C)CO)C(=O)c2cc(NC(=O)Nc3ccccc3)ccc2O1	0	0	3	-6	8	-14
CC(=O)NC[C@@H]1[C@@H](c2ccc(-c3cccnc3)cc2)[C@H](CO)N1C(=O)C1CCC1	x	0	x	-1	-2	31*
Cc1noc(C)c1NC(=O)Nc1ccc2c(c1)C(=O)N([C@@H](C)CO)C[C@H](C)[C@@H](CN(C)C(=O)NC1CCCCC1)OCCCC[C@H](C)O2	0	0	2	-8	x	21*
CC(C)NC(=O)N(C)C[C@@H]1Oc2cc(C#C[C@H](C)O)ccc2S(=O)(=O)N([C@H](C)CO)C[C@H]1C	0	-1	-1	-2	1	-3
COc1ccccc1NC(=O)N1CC(=O)N2[C@@H](CO)[C@@H](c3ccc(C#Cc4ccccc4)cc3)[C@@H]2C1	x	0	3	x	x	-6
COc1cc(C(=O)N/N=C/c2ccc3c(c2)c2ccccc2n3C)ccc1O	0	0	-2	3	x	-7
Cc1noc(C)c1S(=O)(=O)N(C)C[C@H]1Oc2ccc(NC(=O)CCC(F)(F)F)cc2CC(=O)N([C@H](C)CO)C[C@@H]1C	0	0	-1	-1	-4	-8
O=C(C[C@H]1C[C@@H]2c3cc(NC(=O)NC4CCCC4)ccc3O[C@@H]2[C@@H](CO)O1)NCc1ccccn1	1	0	-1	x	-1	17
Nc1ccccc1SCc1ccccc1	43*	0	-2	-2	-12	-2
SMILES	FGF22 binding	Xi reactivation	SIRT5 block	ARNT-TACC3 inh	FN deposit inh	DENV2 CPE
C[C@H]1CN(C)C(=O)c2cc(N)ccc2O[C@H]1CN(C)C(=O)OC(C)(C)C	x	0	x	x	-3	x
Cc1c(/C=N/NC(=O)CNc2ccccc2)c2ccccn2c1C(=O)c1ccncc1	0	0	-5	3	1	35*
CCC(=O)Nc1cccc(-c2cc3ccccc3oc2=O)c1	0	0	28*	1	-9	30*
O=C(CNC(=O)c1ccccc1F)OCC(=O)N1CCCCC1	0	0	-9	-2	7	-4
O=C(O)C[C@@H]1C[C@@H]2c3cc(NC(=O)C4CCC4)ccc3O[C@@H]2[C@@H](CO)O1	0	0	-2	-11	x	-12
Oc1nc(-c2ccc(Br)cc2)n2ccncc12	43*	0	4	x	5	-3
N#C[C@H]1[C@H](c2ccc(-c3cccc(F)c3)cc2)[C@@H](CO)N1c1nc(-c2ccccc2)cs1	x	0	2	x	-21	38*
Cc1cc(O)c2c(c1)C(=O)c1cc(O)cc(O)c1C2=O	0	0	0	1	4	-4
CC(C)C[C@H](NC(=O)C1CCN(C(=O)[C@H](Cc2ccccc2)NC(=O)OC(C)(C)C)CC1)C(=O)O	0	0	22*	-5	4	8
O=S(=O)(Nc1nc(SCc2ccc(Cl)cc2)n[nH]1)c1ccc(F)cc1	0	0	-5	-12	-5	29*
C[C@@H]1CCCCO[C@@H](CN(C)Cc2ccc(Cl)c(Cl)c2)[C@@H](C)CN([C@H](C)CO)C(=O)c2cc(NC(=O)Nc3cccc4ccccc34)ccc2O1	0	-1	x	-14	x	22*
CCCN1C[C@@H](C)[C@@H](OC)CN(C)C(=O)c2cc(NC(=O)c3cccc(OC)c3)ccc2OC[C@H]1C	x	0	x	x	1	x

High-throughput results from PubChem BioAssay.
